Assay outcomes: PubChem, several laboratories
GSTO1 counter: inhibitors of recombinant GSTO1, primary screen, counter-screen for RBBP9 inhibitor project, biochemical, fluorescence polarization; activity-based probe fluorescence polarization; 1.1% of 300,000 active; Glutathione S-transferase omega-1 (Homo sapiens), P78417; AID 1974, 2009; inhibition, % at 5.96 µM;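 active = inhibition above the campaign mean inhibition plus 3 SD, cut at about 35% in these data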;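 also: 0% = GSTO1-1 with DMSO and 100% = wells lacking GSTO1-1 enzyme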
UCH37 DUB inh: inhibitors of human UCH37 deubiquitinase, primary screen, biochemical, Ub-AMC cleavage, fluorescence; purified proteasome/UCH37; inhibition, % (no concentration beside the values); 0.33% of 330,000 active;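 active = mean inhibition over replicate wells above about 20%, limit read from the data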;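 also: 0% = compound-free wells with enzyme and 100% = wells lacking proteasome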
Target sequence (Q9Y5K5 whole entry, looked up): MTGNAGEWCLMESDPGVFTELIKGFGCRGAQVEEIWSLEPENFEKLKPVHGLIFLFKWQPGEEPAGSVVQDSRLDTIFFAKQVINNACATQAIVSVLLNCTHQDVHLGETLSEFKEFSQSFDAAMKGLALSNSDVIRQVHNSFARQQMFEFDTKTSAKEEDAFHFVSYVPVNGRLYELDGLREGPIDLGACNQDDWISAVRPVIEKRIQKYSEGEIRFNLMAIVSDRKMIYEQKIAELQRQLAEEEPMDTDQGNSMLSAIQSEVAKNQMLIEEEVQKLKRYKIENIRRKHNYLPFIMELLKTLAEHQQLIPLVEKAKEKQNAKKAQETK
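System: Proteasome-associated human UCH37 deubiquitinase; Input: 0.15 nM proteasome in added enzyme buffer; Also added: Ub-AMC substrate from 1 µM stock; Incubation: 30 min compound-proteasome preincubation then 25 min substrate reaction, room temperature; Detection: fluorescence, ex 355 nm, em 460 nm; Read-out: % inhibition of Ub-AMC cleavage fluorescence; Benchmarks: no-proteasome and no-compound wells.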
TDP2 absorb: human TDP2 enzyme inhibitors, primary screen, biochemical, epi absorbance, recombinant enzyme; 0.34% of 370,000 active; inhibition, % at 12.8 µM; Tyrosyl-DNA phosphodiesterase 2 (Homo sapiens), O95551; T5PNP hydrolysis, p-nitrophenol absorbance 415 nm;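 active = inhibition above the mean of all tested compounds plus 3 SD, set per campaign, cut at about 25% in these data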;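 also: 0% = DMSO with enzyme and 100% = buffer with substrate but no TDP2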
Target sequence (O95551 whole entry, looked up): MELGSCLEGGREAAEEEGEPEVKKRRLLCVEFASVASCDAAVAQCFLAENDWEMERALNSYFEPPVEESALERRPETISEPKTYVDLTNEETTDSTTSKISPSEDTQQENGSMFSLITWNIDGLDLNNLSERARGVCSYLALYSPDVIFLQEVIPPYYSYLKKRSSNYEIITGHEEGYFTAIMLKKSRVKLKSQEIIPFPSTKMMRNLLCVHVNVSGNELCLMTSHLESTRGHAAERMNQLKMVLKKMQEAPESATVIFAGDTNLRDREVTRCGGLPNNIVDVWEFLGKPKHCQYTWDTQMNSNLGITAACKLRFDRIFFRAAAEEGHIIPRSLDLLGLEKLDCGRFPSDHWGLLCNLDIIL
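Evaluation: % inhibition relative to enzyme-containing and enzyme-free wells. Material: recombinant human TDP2. Benchmarks: enzyme-free and DMSO wells. Timing: enzyme reaction with compound for 2 h at 37 °C. Compound dosing: 12.8 µM only. Measured by: p-Nitrophenol epi absorbance. Reagent: T5PNP substrate at 5 mM, a TopII-DNA adduct mimic. Replication: single well per compound.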
PAD4 inh: human PAD4 inhibitors, primary screen, biochemical, fluorescence polarization, 1536-well format; recombinant PAD4, RCA probe fluorescence polarization; AID 485272, 2010; Protein-arginine deiminase type-4 (Homo sapiens), Q9UM07; 0.41% of 330,000 active; inhibition, % at 6.36 µM;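 active = percent inhibition above a cutoff equal to the mean of all tested compounds plus 3 SD, cut at about 15% in these data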;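 also: 0% = PAD4 with RCA probe and DMSO and 100% = probe without PAD4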
Fh CTSL1 inh: Fasciola hepatica cathepsin L1 inhibitors, primary screen, counter-screen for PFM18AAP inhibitor project, biochemical, QFRET, fluorogenic peptide substrate; recombinant F. hepatica cathepsin L1, Z-Leu-Arg-MCA fluorescence; inhibition, % at 5.96 µM; 0.49% of 300,000 active; AID 1906, 2009;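 active = inhibition above the mean of all tested compounds plus 3 SD, set per screening campaign, cut at about 17% in these data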;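 also: 0% = plate median of test compound wells and 100% = 1 µM Z-Phe-Ala-diazomethylketone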
HKDC1 inhibitor: HKDC1 hexokinase inhibitors, primary screen, biochemical, fluorescence, uHTS | inhibition, % at 20 µM | 0.16% of 340,000 active | Q2TB90 | recombinant HKDC1, G6PDH/diaphorase resazurin coupled fluorescence;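 active = inhibition above about 35% when tested at 20 µM, limit read from the data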;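 also: plate controls were DMSO wells with enzyme for no effect and DMSO wells lacking enzyme for full effect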
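Assay system: in-house recombinant HK5 (HKDC1) enzyme. Input: HKDC1 at 5 µg/mL. Medium: Tris pH 8.0 buffer with MgCl2, Tween-20, BSA, BME. Dosing: single 20 µM dose. Schedule: 90 min reaction incubation at room temperature, dark. Signal: resazurin-to-resorufin fluorescence via G6PDH and diaphorase coupling, 525/613 nm. Controls: DMSO-enzyme wells negative, buffer-substituted wells positive.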
PAD4 FP conf: human PAD4 inhibitors, confirmation, biochemical, fluorescence polarization. shares compounds with PAD4 inh. recombinant PAD4, RCA probe fluorescence polarization. inhibition, % at 6.36 µM. 28% of 1,200 active. AID 488796, 2010;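 active = mean inhibition across replicates above the hit cutoff set by the earlier primary screen, cut at about 15% in these data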;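 also: inhibitors block active-site labeling by the probe so polarization falls; 0% = PAD4 with probe and DMSO and 100% = probe without PAD4 enzyme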
* marks the source's active call; other numbers are inactive results; / = not tested or not shown. Compounds with a hit are over-represented: about 1.6% of the library has one in this group of screens.

SMILES | GSTO1 counter | UCH37 DUB inh | TDP2 absorb | PAD4 inh | Fh CTSL1 inh | HKDC1 inhibitor | PAD4 FP conf
CC(=NNc1nc2ccccc2nc1C)c1ccccc1O | / | 7 | / | / | / | / | /
CCn1c(-c2cc(Br)cc(OC)c2O)nc2cc(S(=O)(=O)N(C)C)ccc21 | -10 | 1 | 4 | 18* | -1 | -6 | 22*
COCC(=O)NN=Cc1ccc(OC/C=C/c2ccccc2)c(OC)c1 | / | -6 | / | / | / | / | /
COc1cc(/C=N/NC(=O)c2cccnc2)ccc1OCC(=O)N1CCOCC1 | 0 | / | -12 | 0 | 3 | -7 | /
Cc1ccccc1-n1nnnc1Sc1nnnn1-c1ccccc1 | 1 | 4 | -1 | 19* | 1 | 26 | 5
Cc1c(C(=O)NN=Cc2cccnc2)nnn1-c1nonc1N | / | 1 | / | / | / | / | /
CN(CCO)S(=O)(=O)c1ccc2c(c1)C(=NO)c1cc(S(=O)(=O)N(C)CCO)ccc1-2 | -8 | -40 | 1 | 15* | -3 | 0 | -8
COc1ccc(CC(C)=NNC(=O)c2cn(C)c3ccccc23)cc1OC | / | 2 | / | / | / | / | /
O=c1[nH]c(Sc2ccc([N+](=O)[O-])cc2[N+](=O)[O-])nc2ccccc12 | 34 | 7 | -5 | 44* | 2 | 26 | 19*
Cc1ccc(C=NNC(=O)c2ccc3nc[nH]c3c2)o1 | / | 12 | / | / | / | / | /
CCCC(=NNC(=O)C1CCCC1)c1ccccc1 | / | 5 | / | / | / | / | /
COc1ccc(Cl)cc1Nc1nc(C)nc2c1oc1ccccc12 | 1 | -187 | -11 | 15* | 3 | 3 | -15
CCOC(=O)CC1=NN(c2ccccc2)C(=O)C1 | 9 | 1 | 10 | -13 | -2 | 14 | /
O=C(NC1CCCC1)c1ccc2nc[nH]c2c1 | 3 | 2 | 4 | -5 | -3 | -2 | /
COc1cc(NC2c3ccccc3C(=O)N2Cc2ccccc2Cl)cc(OC)c1 (centres undefined) | 2 | 2 | -1 | 58* | -3 | 6 | 16*
Cc1csc(NC(=O)CSc2ncnc3c2cnn3-c2ccccc2Cl)n1 | -24 | 0 | / | 15* | 1 | 5 | 8
Cc1cc(NC(=O)CON=Cc2ccc3c(c2)OCO3)ccc1Br | / | 5 | / | / | / | / | /
C=CCN(C(=O)c1csnn1)C(C(=O)NCc1ccc(F)cc1)c1ccc(F)cc1 (centres undefined) | 0 | -4 | 10 | 15* | -2 | -2 | -7
CCOC(=O)C(=NNc1ccc(Br)cc1)N1CCN(c2ccccc2OC)CC1 | / | 5 | / | / | / | / | /
CCOC(=O)N1C2CCC(C2)N1C(=O)OCC | / | / | 8 | / | / | -7 | /
Cc1ccnc(Sc2ccc([N+](=O)[O-])cc2[N+](=O)[O-])n1 | 27 | 3 | -1 | 22* | -1 | 1 | 24*
COc1ccc(S(=O)(=O)N(C(C)=O)c2ccc3oc(=O)sc3c2)cc1 | 32 | 1 | 0 | 22* | -2 | -17 | 7
CCN(CC)c1ccc(N=Cc2ccc(N(CC)CC)cc2O)cc1 | 57* | / | 8 | 17* | -1 | 4 | -3
CC(=NNC(=O)c1ccc(CN(C)S(=O)(=O)c2ccc(C)cc2)cc1)c1ccc(OC(F)F)cc1 | / | 6 | / | / | / | / | /
Cc1c(S(=O)(=O)c2ccccn2)c(N)n(Cc2ccccc2)c1C | -1 | / | -1 | -11 | -1 | 2 | /
SMILES | GSTO1 counter | UCH37 DUB inh | TDP2 absorb | PAD4 inh | Fh CTSL1 inh | HKDC1 inhibitor | PAD4 FP conf
Cc1cc(C=NNC(=O)c2cccc([N+](=O)[O-])c2)c(C)n1-c1ccccc1 | / | 7 | / | / | / | / | /
CN(C)CCCNc1cn[nH]c(=O)c1Cl | -5 | 5 | 7 | 60* | -4 | 7 | 3
Cc1ccc2nc(NC(=O)CSc3nncc(=O)n3N)sc2c1 | 10 | 3 | 9 | 19* | -2 | -1 | 8
Cc1nc2ccccc2n2c(O)c(CC(=O)O)cc12 | 14 | -404 | 8 | 75* | 1 | 0 | 39*
COc1cccc(C(=O)OCC(=O)c2c(N)n(C)c(=O)n(C)c2=O)c1 | / | 1 | 16 | 22* | / | -1 | 5
COc1ccc(-c2nn(-c3ccccc3)cc2/C=C2/SC(=S)N(CCC(=O)O)C2=O)cc1 | -12 | 9 | 11 | 0 | 8 | 11 | /
COc1cccc(/C=C2\Oc3ccc(O)cc3C2=O)c1O | -12 | 0 | -12 | 16* | 0 | 3 | 5
Cn1c(/C(C#N)=C/c2cccc(O)c2)nc2ccccc21 | 4 | 2 | -2 | -3 | 0 | 0 | /
COC/C=C/C1=CC2=CC(=O)C(C)(OC(=O)c3cnc4ccccc4n3)C(=O)C2=CN1CC1CC1 (centres undefined) | 22 | 41* | / | 24* | 1 | 17 | 3
Nc1nc(-c2ccccc2)cn1N=Cc1ccccc1 | / | 1 | / | / | / | / | /
Cc1ccc(C(=O)NCC(=O)OCC(=O)c2ccc3c(c2)NC(=O)CO3)cc1C | -9 | 5 | 0 | -6 | -23 | -2 | /
CC(C)(C)OC(=O)NCCCCC1=CC2=CC(=O)C(C)(OC(=O)c3cnc4ccccc4n3)C(=O)C2=CO1 (centres undefined) | 19 | / | / | 11 | 2 | / | /
Cc1cc(C)n(C(=O)C(C#N)=NNc2ccccc2[N+](=O)[O-])n1 | / | 8 | / | / | / | / | /
OCCN(CCO)c1ccc(C(c2ccc(Cl)cc2)c2ccc(N(CCO)CCO)cc2Cl)c(Cl)c1 | 0 | 2 | -2 | 15* | -5 | -4 | 5
CN(C)S(=O)(=O)c1cccc(NC(=O)CSc2ncnc3ccccc23)c1 | -4 | 7 | 20 | 15* | -5 | -6 | 12
CCCN1CCN(CCCNC(=O)C2CCN(c3nnc(-n4c(C)ccc4C)s3)CC2)CC1 | -2 | 3 | 21 | 18* | 0 | 3 | -1
CC(=NNC(=O)c1ccc(Br)s1)c1cccnc1 | / | 1 | / | / | / | / | /
Cc1ccccc1C(=O)NN=C1SCC(=O)N1Cc1ccccc1 | / | 0 | / | / | / | / | /
COc1ccc(CNC(=O)c2noc(C(C)C)c2[N+](=O)[O-])cc1 | 23 | 5 | 1 | -3 | 0 | -9 | /
CC(=NNC(=O)c1nn(C)c(C)c1Br)c1cccc(NC(=O)c2ccc(F)cc2)c1 | / | -1 | / | / | / | / | /
CCOC(=O)C1(Cc2ccccc2)CCN(Cc2cccc(OC)c2O)CC1 | 15 | 1 | -4 | 2 | 18* | 19 | /
